The values that follow come from ChEMBL document CHEMBL3861974, “Discovery of a Selective Aurora A Kinase Inhibitor by Virtual Screening” (J Med Chem, 2016).

Test [1] addresses Macrophage colony-stimulating factor 1 receptor (Homo sapiens, UniProt P07333). As to the kind of experiment: Binding affinity to auto-inhibited human CSF1R expressed in Escherichia coli BL21 cells incubated for 1 hr by active site directed binding competition assay. In a few lines:
(§1)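 Kinome scan of 456 kinases using an active-site-directed binding competition assay, followed by determination of binding affinities (Kd). Aurora B in this scan was free enzyme without INCENP.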

In a further test the target is Aurora kinase B (Homo sapiens, UniProt Q96GD4). Kind of test: Binding affinity to human Aurora B kinase expressed in Escherichia coli BL21 cells incubated for 1 hr by active site directed binding competition assay. The essentials:
as §1

The species entered for a further test is Homo sapiens. As to the kind of experiment: Selectivity index, ratio of IC50 for Aurora-B/INCENP (unknown origin) to IC50 for His-tagged human Aurora A kinase ([…] residues) expressed in Escherichia coli BL21 (DE3) Rosetta cells.
Test [2] has as its target T1, Aurora kinase A (Homo sapiens) (UniProt O14965).
T1 sequence (whole entry): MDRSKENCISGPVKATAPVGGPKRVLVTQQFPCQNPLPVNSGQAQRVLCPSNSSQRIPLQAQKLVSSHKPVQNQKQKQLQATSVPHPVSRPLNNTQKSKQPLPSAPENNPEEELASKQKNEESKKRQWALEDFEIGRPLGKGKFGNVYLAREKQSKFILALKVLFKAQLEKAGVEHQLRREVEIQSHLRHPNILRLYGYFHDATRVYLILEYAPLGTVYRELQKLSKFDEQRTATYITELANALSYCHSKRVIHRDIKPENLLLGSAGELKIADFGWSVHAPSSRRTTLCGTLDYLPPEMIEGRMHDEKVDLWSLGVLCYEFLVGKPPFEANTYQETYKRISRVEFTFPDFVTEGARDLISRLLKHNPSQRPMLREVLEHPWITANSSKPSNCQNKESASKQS
Kind of test: Binding affinity to His-tagged human Aurora A kinase ([…] residues) expressed in Escherichia coli BL21 (DE3) Rosetta cells assessed as reduction in Aurora A binding to TPX-labeled human TPX2 N-terminal domain (1 to 43 residues) at 125 uM incubated for 30 mins by microscale thermophoresis method.

Test [3] has as its target Aurora kinase B/Inner centromere protein (Homo sapiens, UniProt Q96GD4). As to the kind of experiment: Inhibition of Aurora-B/INCENP (unknown origin) using biotinylated STK2 substrate incubated for 30 mins by HTRF assay. Format: protein-complex assay. The essentials: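 Biochemical kinase inhibition was read by HTRF with 20 µM ATP. Aurora B was assayed as its complex with the activator INCENP. For Aurora A, IC50 curves were recorded at different TPX2 concentrations.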

Test [4] deals with Phosphatidylinositol 4,5-bisphosphate 3-kinase catalytic subunit gamma isoform (Homo sapiens, UniProt P48736). As to the kind of experiment: Binding affinity to human PIK3CG expressed in Escherichia coli BL21 cells incubated for 1 hr by active site directed binding competition assay. In a few lines:
as §1

For test [5], the target named is T2, Mitogen-activated protein kinase kinase kinase 19 (Homo sapiens, UniProt Q56UN5).
T2 sequence (Q56UN5 whole entry): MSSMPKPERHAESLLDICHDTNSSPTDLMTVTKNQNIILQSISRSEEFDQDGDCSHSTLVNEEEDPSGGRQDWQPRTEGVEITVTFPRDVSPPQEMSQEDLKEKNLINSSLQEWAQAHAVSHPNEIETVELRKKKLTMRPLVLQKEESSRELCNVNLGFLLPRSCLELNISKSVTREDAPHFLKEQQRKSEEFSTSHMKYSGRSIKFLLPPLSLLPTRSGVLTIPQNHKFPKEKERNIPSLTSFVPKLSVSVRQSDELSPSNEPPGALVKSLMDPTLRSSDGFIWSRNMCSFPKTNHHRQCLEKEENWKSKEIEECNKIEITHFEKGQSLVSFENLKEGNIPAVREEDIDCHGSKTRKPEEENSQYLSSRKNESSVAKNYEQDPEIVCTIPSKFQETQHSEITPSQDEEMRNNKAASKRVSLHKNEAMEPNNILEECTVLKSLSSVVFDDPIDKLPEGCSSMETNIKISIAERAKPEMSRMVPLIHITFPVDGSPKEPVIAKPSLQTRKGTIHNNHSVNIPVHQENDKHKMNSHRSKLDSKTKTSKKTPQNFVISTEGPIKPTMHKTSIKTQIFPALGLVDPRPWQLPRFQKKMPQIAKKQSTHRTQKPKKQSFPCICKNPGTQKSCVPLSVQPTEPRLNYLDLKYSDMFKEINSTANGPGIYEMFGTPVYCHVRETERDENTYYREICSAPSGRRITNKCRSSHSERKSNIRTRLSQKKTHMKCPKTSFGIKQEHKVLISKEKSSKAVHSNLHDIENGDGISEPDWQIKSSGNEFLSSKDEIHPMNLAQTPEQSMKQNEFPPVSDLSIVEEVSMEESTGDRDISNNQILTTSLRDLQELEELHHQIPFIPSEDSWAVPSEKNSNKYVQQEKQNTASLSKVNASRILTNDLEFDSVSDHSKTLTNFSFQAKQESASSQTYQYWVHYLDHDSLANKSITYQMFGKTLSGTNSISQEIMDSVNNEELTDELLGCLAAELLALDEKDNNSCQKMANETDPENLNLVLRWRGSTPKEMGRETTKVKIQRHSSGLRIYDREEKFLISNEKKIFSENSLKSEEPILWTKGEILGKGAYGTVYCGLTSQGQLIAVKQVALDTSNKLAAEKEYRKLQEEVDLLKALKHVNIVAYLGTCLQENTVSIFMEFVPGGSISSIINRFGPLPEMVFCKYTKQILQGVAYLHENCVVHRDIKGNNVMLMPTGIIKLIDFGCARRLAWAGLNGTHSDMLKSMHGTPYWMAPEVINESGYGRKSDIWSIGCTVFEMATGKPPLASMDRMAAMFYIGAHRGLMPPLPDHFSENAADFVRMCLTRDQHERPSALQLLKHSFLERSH
Kind of test: Binding affinity to human YSK4 expressed in Escherichia coli BL21 cells incubated for 1 hr by active site directed binding competition assay. In a few lines: as §1

The source made the active and inactive calls. The calls are words filed in the database; no cut-off is given here.

Chain of Aurora kinase B/Inner centromere protein (Q96GD4 whole entry): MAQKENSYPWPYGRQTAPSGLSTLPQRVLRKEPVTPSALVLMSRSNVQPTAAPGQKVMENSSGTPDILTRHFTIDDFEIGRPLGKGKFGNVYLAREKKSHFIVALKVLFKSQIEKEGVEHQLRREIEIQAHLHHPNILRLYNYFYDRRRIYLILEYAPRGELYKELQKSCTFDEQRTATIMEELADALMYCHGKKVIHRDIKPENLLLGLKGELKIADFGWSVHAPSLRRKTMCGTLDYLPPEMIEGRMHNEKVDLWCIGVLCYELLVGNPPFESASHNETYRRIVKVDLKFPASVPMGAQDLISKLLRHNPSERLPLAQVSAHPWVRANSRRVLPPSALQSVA
Chain of Aurora kinase B/Inner centromere protein (Q9NQS7 whole entry, further chain): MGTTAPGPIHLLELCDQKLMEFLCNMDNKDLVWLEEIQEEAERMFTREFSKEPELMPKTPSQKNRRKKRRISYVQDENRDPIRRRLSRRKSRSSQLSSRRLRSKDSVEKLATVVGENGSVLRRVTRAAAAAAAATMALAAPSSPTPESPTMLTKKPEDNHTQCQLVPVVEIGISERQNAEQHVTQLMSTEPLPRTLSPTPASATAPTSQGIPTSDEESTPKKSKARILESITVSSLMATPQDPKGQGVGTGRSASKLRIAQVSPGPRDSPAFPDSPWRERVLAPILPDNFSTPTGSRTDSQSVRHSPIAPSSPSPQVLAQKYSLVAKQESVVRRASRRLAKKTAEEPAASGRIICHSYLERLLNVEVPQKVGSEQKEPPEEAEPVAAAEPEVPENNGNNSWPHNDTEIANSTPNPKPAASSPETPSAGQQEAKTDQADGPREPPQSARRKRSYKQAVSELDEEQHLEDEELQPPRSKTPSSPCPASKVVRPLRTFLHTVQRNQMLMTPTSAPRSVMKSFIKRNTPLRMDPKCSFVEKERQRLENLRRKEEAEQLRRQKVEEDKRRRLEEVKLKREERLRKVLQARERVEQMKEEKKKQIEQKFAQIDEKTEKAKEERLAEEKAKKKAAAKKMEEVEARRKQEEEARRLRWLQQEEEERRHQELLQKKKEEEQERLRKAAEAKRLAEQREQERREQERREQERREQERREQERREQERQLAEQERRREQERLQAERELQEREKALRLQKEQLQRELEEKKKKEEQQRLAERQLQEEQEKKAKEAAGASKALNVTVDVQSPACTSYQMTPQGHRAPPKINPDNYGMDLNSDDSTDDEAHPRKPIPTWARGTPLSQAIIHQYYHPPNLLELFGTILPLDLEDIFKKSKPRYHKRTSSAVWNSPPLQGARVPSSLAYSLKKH
Chain of Aurora kinase B (Q96GD4 whole entry): as the sequence (Q96GD4 whole entry) above
Chain of Phosphatidylinositol 4,5-bisphosphate 3-kinase catalytic subunit gamma isoform (P48736 whole entry, canonical isoform): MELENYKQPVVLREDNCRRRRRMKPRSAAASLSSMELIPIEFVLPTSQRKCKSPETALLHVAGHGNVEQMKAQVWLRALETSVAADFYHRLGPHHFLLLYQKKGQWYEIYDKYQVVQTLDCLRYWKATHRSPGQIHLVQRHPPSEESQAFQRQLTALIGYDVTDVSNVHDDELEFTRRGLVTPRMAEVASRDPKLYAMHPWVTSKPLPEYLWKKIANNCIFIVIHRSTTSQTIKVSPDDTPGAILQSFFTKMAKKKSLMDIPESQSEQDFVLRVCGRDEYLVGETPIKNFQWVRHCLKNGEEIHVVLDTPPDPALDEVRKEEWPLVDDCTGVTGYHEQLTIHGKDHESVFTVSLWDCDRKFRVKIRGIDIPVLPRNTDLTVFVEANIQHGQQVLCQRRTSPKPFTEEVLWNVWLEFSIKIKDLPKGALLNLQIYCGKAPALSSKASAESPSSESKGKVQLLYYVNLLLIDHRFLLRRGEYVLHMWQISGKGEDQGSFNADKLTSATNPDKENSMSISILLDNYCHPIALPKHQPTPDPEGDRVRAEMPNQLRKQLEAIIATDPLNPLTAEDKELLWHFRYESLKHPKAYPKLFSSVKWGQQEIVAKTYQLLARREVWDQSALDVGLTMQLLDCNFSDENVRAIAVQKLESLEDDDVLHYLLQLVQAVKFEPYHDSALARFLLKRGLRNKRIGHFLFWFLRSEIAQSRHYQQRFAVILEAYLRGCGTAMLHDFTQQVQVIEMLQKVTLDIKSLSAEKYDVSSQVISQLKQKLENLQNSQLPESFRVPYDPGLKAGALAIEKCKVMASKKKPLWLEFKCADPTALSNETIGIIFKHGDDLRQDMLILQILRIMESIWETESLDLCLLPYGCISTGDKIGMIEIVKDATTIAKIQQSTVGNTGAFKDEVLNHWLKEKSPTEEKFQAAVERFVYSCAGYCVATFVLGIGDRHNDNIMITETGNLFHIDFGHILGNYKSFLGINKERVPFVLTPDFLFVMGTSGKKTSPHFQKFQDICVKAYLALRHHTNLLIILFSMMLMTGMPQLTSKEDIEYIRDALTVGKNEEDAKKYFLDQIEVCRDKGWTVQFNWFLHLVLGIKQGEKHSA
Chain of Macrophage colony-stimulating factor 1 receptor (P07333 whole entry): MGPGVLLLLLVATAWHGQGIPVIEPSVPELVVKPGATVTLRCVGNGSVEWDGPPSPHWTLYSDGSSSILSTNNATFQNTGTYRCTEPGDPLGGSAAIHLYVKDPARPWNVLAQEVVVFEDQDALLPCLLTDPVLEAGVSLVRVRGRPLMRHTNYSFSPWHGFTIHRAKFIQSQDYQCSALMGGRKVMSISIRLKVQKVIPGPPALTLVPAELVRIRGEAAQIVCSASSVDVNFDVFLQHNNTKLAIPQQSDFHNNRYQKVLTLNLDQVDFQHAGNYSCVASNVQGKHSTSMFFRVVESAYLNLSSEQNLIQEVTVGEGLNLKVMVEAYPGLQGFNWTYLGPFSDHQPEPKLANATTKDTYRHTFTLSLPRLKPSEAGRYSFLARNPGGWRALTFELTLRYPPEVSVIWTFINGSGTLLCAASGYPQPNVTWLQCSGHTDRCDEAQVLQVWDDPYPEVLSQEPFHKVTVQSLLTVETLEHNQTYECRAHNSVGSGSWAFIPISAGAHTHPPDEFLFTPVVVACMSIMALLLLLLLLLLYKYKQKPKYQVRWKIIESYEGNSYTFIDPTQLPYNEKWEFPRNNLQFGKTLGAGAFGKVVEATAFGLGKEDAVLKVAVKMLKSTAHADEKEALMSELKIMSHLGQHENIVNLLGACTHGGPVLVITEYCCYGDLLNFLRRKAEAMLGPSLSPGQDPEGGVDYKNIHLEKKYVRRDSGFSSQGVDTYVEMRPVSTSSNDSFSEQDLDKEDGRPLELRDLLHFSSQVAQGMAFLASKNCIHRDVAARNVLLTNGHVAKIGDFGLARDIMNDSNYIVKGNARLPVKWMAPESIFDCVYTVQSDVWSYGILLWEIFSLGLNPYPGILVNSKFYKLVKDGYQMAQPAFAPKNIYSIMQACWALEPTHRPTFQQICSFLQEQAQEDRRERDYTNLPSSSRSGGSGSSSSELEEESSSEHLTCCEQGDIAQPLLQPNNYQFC

Take `CCc1ccc(/N=C2\S/C(=C\c3ccnc(Nc4ccc(C(=O)O)cn4)c3)C(=O)N2C)cc1`: the Kd in test [1] came to 120 nM; at Aurora kinase B, 10.1 nM; in test [4], 1500 nM; in test [5] it was 2900 nM. In addition, the Ratio IC50 in the test filed under Homo sapiens is 75. In addition, the result in test [2] was Active. Moreover, the IC50 in test [3] worked out at 150 nM.
